Legend:
[1] = target: adenosine A2A (hADORA2A) receptor (Homo sapiens, UniProt P29274); assay: cAMP ELISA in NECA/ADA-stimulated hADORA2A-HEK293 cells; assay type: cell-based
[2] = Photostability of solution, HPLC purity after 1 h of light exposure; assay type: physicochemical; conditions: 1 h light exposure
Method in brief: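 Test compound dissolved in acetonitrile–potassium dihydrogen phosphate solution. A reference solution was kept in the dark, and a second sample was exposed to light for 1 h. Purity of each was determined by HPLC with DAD detection.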

Sequence of adenosine A2A (hADORA2A) receptor (P29274 whole entry): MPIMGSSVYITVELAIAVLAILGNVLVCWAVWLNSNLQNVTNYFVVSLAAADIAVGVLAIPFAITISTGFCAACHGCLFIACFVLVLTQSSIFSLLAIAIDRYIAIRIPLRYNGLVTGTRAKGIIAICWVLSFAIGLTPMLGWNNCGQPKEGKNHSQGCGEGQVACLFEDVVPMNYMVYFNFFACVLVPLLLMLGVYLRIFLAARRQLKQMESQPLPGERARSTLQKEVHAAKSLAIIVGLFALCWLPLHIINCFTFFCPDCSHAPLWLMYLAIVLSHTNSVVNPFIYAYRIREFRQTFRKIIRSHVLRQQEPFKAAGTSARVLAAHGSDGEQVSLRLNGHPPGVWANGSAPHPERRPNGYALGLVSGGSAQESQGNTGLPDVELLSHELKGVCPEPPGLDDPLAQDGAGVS

| Compound | IC50 [1] | isomerization after 1 h of light exposure [2] |
| --- | --- | --- |
| Nc1ncnc2[nH]c(/C=C/c3ccccc3)nc12 [II-1-1, (E) -8-styryl-9H-purine-6-amine] | > 421 µM | – |
| CCn1c(=O)c2c(nc(/C=C/c3ccc(OC)c(OC)c3)n2C)n(CC)c1=O [Istradefylline, istradefylline] | – | about 1/3 |
